# From paper PMC3137751 (Biochemistry, 2010)
# Experiments:
# [1] = substrate: O=C(O)C[C@H](C(=O)O)[C@@H](O)C(=O)O; test: Apparent S0.5 for isocitrate; type: biochemical; conditions: pH 7.4; 24.0 °C
# [2] = tested on: Yeast NAD+-specific isocitrate dehydrogenase (IDH); test: Kinetic analyses: isocitrate saturation velocity curves of purified IDH enzymes; type: biochemical; conditions: for Hill coef. with respect to isocitrate, − AMP: absence of AMP; for Vmax (apparent), + AMP: isocitrate velocity saturation curve; for Vmax (apparent), + AMP / Hill coef. with respect to isocitrate, + AMP: presence of 100 μM AMP
# Method in brief: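 His-tagged IDH purified by Ni2+-NTA, stored at −20 °C in elution buffer with 20% glycerol, quantified by A280. Assays at 24 °C used 40 mM Tris-HCl pH 7.4, 4 mM MgCl2 and 0.5 mM NAD+. D-isocitrate was varied 0–5 mM, with or without 100 μM AMP, and NADH formation was followed. Apparent S0.5 and Hill coefficients came from saturation curves, Vmax as maximum velocity per mg, over two independent experiments.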
# AUC = molecular target: the molecule itself; test: AUC
Molecule,K0.5 [1],"Hill coef. with respect to isocitrate, − AMP [2]","Vmax (apparent), + AMP [2] [units/mg]","Hill coef. with respect to isocitrate, + AMP [2]",reduction in apparent Vmax relative to ^-5IDH1/IDH2 [2],reduction in apparent Vmax relative to IDH1/IDH2 (wild-type) ([2]; relative to IDH1/IDH2),stoichiometry N (AUC)
IDH1/IDH2 (Saccharomyces cerevisiae S288C) (protein) chain 1: ATAAQAERTLPKKYGGRFTVTLIPGDGVGKEITDSVRTIFEAENIPIDWETINIKQTDHKEGVYEAVESLKRNKIGLKGLWHTPADQTGHGSLNVALRKQLDIYANVALFKSLKGVKTRIPDIDLIVIRENTEGEFSGLEHESVPGVVESLKVMTRPKTERIARFAFDFAKKYNRKSVTAVHKANIMKLGDGLFRNIITEIGQKEYPDIDVSSIIVDNASMQAVAKPHQFDVLVTPSMYGTILGNIGAALIGGPGLVAGANFGRDYAVFEPGSRHVGLDIKGQNVANPTAMILSSTLMLNHLGLNEYATRISKAVHETIAEGKHTTRDIGGSSSTTDFTNEIINKLSTM chain 2: ATVKQPSIGRYTGKPNPSTGKYTVSFIEGDGIGPEISKSVKKIFSAANVPIEWESCDVSPIFVNGLTTIPDPAVQSITKNLVALKGPLATPIGKGHRSLNLTLRKTFGLFANVRPAKSIEGFKTTYENVDLVLIRENTEGEYSGIEHIVCPGVVQSIKLITRDASERVIRYAFEYARAIGRPRVIVVHKSTIQRLADGLFVNVAKELSKEYPDLTLETELIDNSVLKVVTNPSAYTDAVSVCPNLYGDILSDLNSGLSAGSLGLTPSANIGHKISIFEAVHGSAPDIAGQDKANPTALLLSSVMMLNHMGLTNHADQIQNAVLSTIASGPENRTGDLAGTATTSSFTEAVIKRL,0.53/0.10 (±0.10/0) mM,–,–,–,–,–,–
"^-5IDH1^G15D/IDH2: truncated -5 IDH1 with G15D replacement plus IDH2; tetrameric (protein, left off: histidine tag, C-terminal, kept) chain 1: AERTLPKKYDGRFTVTLIPGDGVGKEITDSVRTIFEAENIPIDWETINIKQTDHKEGVYEAVESLKRNKIGLKGLWHTPADQTGHGSLNVALRKQLDIYANVALFKSLKGVKTRIPDIDLIVIRENTEGEFSGLEHESVPGVVESLKVMTRPKTERIARFAFDFAKKYNRKSVTAVHKANIMKLGDGLFRNIITEIGQKEYPDIDVSSIIVDNASMQAVAKPHQFDVLVTPSMYGTILGNIGAALIGGPGLVAGANFGRDYAVFEPGSRHVGLDIKGQNVANPTAMILSSTLMLNHLGLNEYATRISKAVHETIAEGKHTTRDIGGSSSTTDFTNEIINKLSTM chain 2: ATVKQPSIGRYTGKPNPSTGKYTVSFIEGDGIGPEISKSVKKIFSAANVPIEWESCDVSPIFVNGLTTIPDPAVQSITKNLVALKGPLATPIGKGHRSLNLTLRKTFGLFANVRPAKSIEGFKTTYENVDLVLIRENTEGEYSGIEHIVCPGVVQSIKLITRDASERVIRYAFEYARAIGRPRVIVVHKSTIQRLADGLFVNVAKELSKEYPDLTLETELIDNSVLKVVTNPSAYTDAVSVCPNLYGDILSDLNSGLSAGSLGLTPSANIGHKISIFEAVHGSAPDIAGQDKANPTALLLSSVMMLNHMGLTNHADQIQNAVLSTIASGPENRTGDLAGTATTSSFTEAVIKRL",–,2.2,15.4,2.0,~ 50%,–,–
^-5IDH1^D168K/IDH2 (Saccharomyces cerevisiae S288C; D179K) (protein) chain 1: AERTLPKKYGGRFTVTLIPGDGVGKEITDSVRTIFEAENIPIDWETINIKQTDHKEGVYEAVESLKRNKIGLKGLWHTPADQTGHGSLNVALRKQLDIYANVALFKSLKGVKTRIPDIDLIVIRENTEGEFSGLEHESVPGVVESLKVMTRPKTERIARFAFKFAKKYNRKSVTAVHKANIMKLGDGLFRNIITEIGQKEYPDIDVSSIIVDNASMQAVAKPHQFDVLVTPSMYGTILGNIGAALIGGPGLVAGANFGRDYAVFEPGSRHVGLDIKGQNVANPTAMILSSTLMLNHLGLNEYATRISKAVHETIAEGKHTTRDIGGSSSTTDFTNEIINKLSTM chain 2: ATVKQPSIGRYTGKPNPSTGKYTVSFIEGDGIGPEISKSVKKIFSAANVPIEWESCDVSPIFVNGLTTIPDPAVQSITKNLVALKGPLATPIGKGHRSLNLTLRKTFGLFANVRPAKSIEGFKTTYENVDLVLIRENTEGEYSGIEHIVCPGVVQSIKLITRDASERVIRYAFEYARAIGRPRVIVVHKSTIQRLADGLFVNVAKELSKEYPDLTLETELIDNSVLKVVTNPSAYTDAVSVCPNLYGDILSDLNSGLSAGSLGLTPSANIGHKISIFEAVHGSAPDIAGQDKANPTALLLSSVMMLNHMGLTNHADQIQNAVLSTIASGPENRTGDLAGTATTSSFTEAVIKRL,0.61/0.13 (±0.13/0.04) mM,–,–,–,–,–,–
"IDH1^G15D/IDH2: full-length IDH1 with G15D substitution plus IDH2; stable tetramer (protein, left off: histidine tag, C-terminal, kept) chain 1: ATAAQAERTLPKKYDGRFTVTLIPGDGVGKEITDSVRTIFEAENIPIDWETINIKQTDHKEGVYEAVESLKRNKIGLKGLWHTPADQTGHGSLNVALRKQLDIYANVALFKSLKGVKTRIPDIDLIVIRENTEGEFSGLEHESVPGVVESLKVMTRPKTERIARFAFDFAKKYNRKSVTAVHKANIMKLGDGLFRNIITEIGQKEYPDIDVSSIIVDNASMQAVAKPHQFDVLVTPSMYGTILGNIGAALIGGPGLVAGANFGRDYAVFEPGSRHVGLDIKGQNVANPTAMILSSTLMLNHLGLNEYATRISKAVHETIAEGKHTTRDIGGSSSTTDFTNEIINKLSTM chain 2: ATVKQPSIGRYTGKPNPSTGKYTVSFIEGDGIGPEISKSVKKIFSAANVPIEWESCDVSPIFVNGLTTIPDPAVQSITKNLVALKGPLATPIGKGHRSLNLTLRKTFGLFANVRPAKSIEGFKTTYENVDLVLIRENTEGEYSGIEHIVCPGVVQSIKLITRDASERVIRYAFEYARAIGRPRVIVVHKSTIQRLADGLFVNVAKELSKEYPDLTLETELIDNSVLKVVTNPSAYTDAVSVCPNLYGDILSDLNSGLSAGSLGLTPSANIGHKISIFEAVHGSAPDIAGQDKANPTALLLSSVMMLNHMGLTNHADQIQNAVLSTIASGPENRTGDLAGTATTSSFTEAVIKRL",–,2.3,21.9,2.0,–,~ 38%,–
"^-5IDH1/IDH2: IDH with five residues truncated from the amino terminus of IDH1; octameric (protein, left off: histidine tag, C-terminal, kept) chain 1: AERTLPKKYGGRFTVTLIPGDGVGKEITDSVRTIFEAENIPIDWETINIKQTDHKEGVYEAVESLKRNKIGLKGLWHTPADQTGHGSLNVALRKQLDIYANVALFKSLKGVKTRIPDIDLIVIRENTEGEFSGLEHESVPGVVESLKVMTRPKTERIARFAFDFAKKYNRKSVTAVHKANIMKLGDGLFRNIITEIGQKEYPDIDVSSIIVDNASMQAVAKPHQFDVLVTPSMYGTILGNIGAALIGGPGLVAGANFGRDYAVFEPGSRHVGLDIKGQNVANPTAMILSSTLMLNHLGLNEYATRISKAVHETIAEGKHTTRDIGGSSSTTDFTNEIINKLSTM chain 2: ATVKQPSIGRYTGKPNPSTGKYTVSFIEGDGIGPEISKSVKKIFSAANVPIEWESCDVSPIFVNGLTTIPDPAVQSITKNLVALKGPLATPIGKGHRSLNLTLRKTFGLFANVRPAKSIEGFKTTYENVDLVLIRENTEGEYSGIEHIVCPGVVQSIKLITRDASERVIRYAFEYARAIGRPRVIVVHKSTIQRLADGLFVNVAKELSKEYPDLTLETELIDNSVLKVVTNPSAYTDAVSVCPNLYGDILSDLNSGLSAGSLGLTPSANIGHKISIFEAVHGSAPDIAGQDKANPTALLLSSVMMLNHMGLTNHADQIQNAVLSTIASGPENRTGDLAGTATTSSFTEAVIKRL",–,3.1,30.3,3.5,–,–,–
"^-5IDH1^D168K/IDH2: truncated -5 IDH1 with D168K replacement plus IDH2; tetrameric (protein, left off: histidine tag, C-terminal, kept) chain 1: AERTLPKKYGGRFTVTLIPGDGVGKEITDSVRTIFEAENIPIDWETINIKQTDHKEGVYEAVESLKRNKIGLKGLWHTPADQTGHGSLNVALRKQLDIYANVALFKSLKGVKTRIPDIDLIVIRENTEGEFSGLEHESVPGVVESLKVMTRPKTERIARFAFKFAKKYNRKSVTAVHKANIMKLGDGLFRNIITEIGQKEYPDIDVSSIIVDNASMQAVAKPHQFDVLVTPSMYGTILGNIGAALIGGPGLVAGANFGRDYAVFEPGSRHVGLDIKGQNVANPTAMILSSTLMLNHLGLNEYATRISKAVHETIAEGKHTTRDIGGSSSTTDFTNEIINKLSTM chain 2: ATVKQPSIGRYTGKPNPSTGKYTVSFIEGDGIGPEISKSVKKIFSAANVPIEWESCDVSPIFVNGLTTIPDPAVQSITKNLVALKGPLATPIGKGHRSLNLTLRKTFGLFANVRPAKSIEGFKTTYENVDLVLIRENTEGEYSGIEHIVCPGVVQSIKLITRDASERVIRYAFEYARAIGRPRVIVVHKSTIQRLADGLFVNVAKELSKEYPDLTLETELIDNSVLKVVTNPSAYTDAVSVCPNLYGDILSDLNSGLSAGSLGLTPSANIGHKISIFEAVHGSAPDIAGQDKANPTALLLSSVMMLNHMGLTNHADQIQNAVLSTIASGPENRTGDLAGTATTSSFTEAVIKRL",–,2.2,15.3,2.0,~ 50%,–,–
wild-type IDH1/IDH2 enzyme (yeast NAD+-specific isocitrate dehydrogenase) (complex) chain 1: ATAAQAERTLPKKYGGRFTVTLIPGDGVGKEITDSVRTIFEAENIPIDWETINIKQTDHKEGVYEAVESLKRNKIGLKGLWHTPADQTGHGSLNVALRKQLDIYANVALFKSLKGVKTRIPDIDLIVIRENTEGEFSGLEHESVPGVVESLKVMTRPKTERIARFAFDFAKKYNRKSVTAVHKANIMKLGDGLFRNIITEIGQKEYPDIDVSSIIVDNASMQAVAKPHQFDVLVTPSMYGTILGNIGAALIGGPGLVAGANFGRDYAVFEPGSRHVGLDIKGQNVANPTAMILSSTLMLNHLGLNEYATRISKAVHETIAEGKHTTRDIGGSSSTTDFTNEIINKLSTM chain 2: ATVKQPSIGRYTGKPNPSTGKYTVSFIEGDGIGPEISKSVKKIFSAANVPIEWESCDVSPIFVNGLTTIPDPAVQSITKNLVALKGPLATPIGKGHRSLNLTLRKTFGLFANVRPAKSIEGFKTTYENVDLVLIRENTEGEYSGIEHIVCPGVVQSIKLITRDASERVIRYAFEYARAIGRPRVIVVHKSTIQRLADGLFVNVAKELSKEYPDLTLETELIDNSVLKVVTNPSAYTDAVSVCPNLYGDILSDLNSGLSAGSLGLTPSANIGHKISIFEAVHGSAPDIAGQDKANPTALLLSSVMMLNHMGLTNHADQIQNAVLSTIASGPENRTGDLAGTATTSSFTEAVIKRL,–,–,–,–,–,–,8
